Most compounds without a hit are left out; they make up all but 2.2% or so of the library.
PMI activator – activators of human phosphomannose isomerase. hit rate 0.005% among 190,000. AID 1214. purified human PMI, coupled resazurin fluorescence, 20 min; hits give high values; 1 = vehicle control, 0 substrate-free wells. activation factor at 20 µM. P34949;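 active means activation factor of 2 or more at 20 µM, relative to plate controls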
G6PDH CS – L. mesenteroides G6PDH inhibition counter-screen. Purified L. mesenteroides G6PDH, diaphorase/resazurin coupled fluorescence, 45 min. inhibition, % at 5 µM. hit rate 0.12% among 200,000. AID 1020; in the data active means inhibition above about 50%
PMI act hi M6P – activators of human phosphomannose isomerase at near-saturating mannose 6-phosphate. activation factor at 20 µM. P34949. AID 1216. coupled PMI enzyme assay, resazurin fluorescence, 20 min; hits give high values; 1 = untreated enzyme, 0 = substrate-free blank. hit rate 0.34% among 190,000;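 active means activation factor of 2 or more at 20 µM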
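Test system: human PMI in coupled enzyme assay; Input: PMI at 15 ng/mL final; Medium: HEPES buffer, pH 7.4; Schedule: 20 min incubation at room temperature; Technique: resorufin fluorescence at Ex 544/Em 590 nm; Compound: 20 µM single dose; Probe or stimulus: Near-saturating mannose-6-phosphate, 1.0 mM.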
ROMK mod – modulators of human ROMK potassium channel; P48048; Tet-inducible ROMK, thallium flux fluorescence; actives lie on both sides; B-score at 10 µM; hit rate 2% among 130,000; AID 1918;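 active means signal ratio slope over the read window, or its plate-corrected B-score, at least 3 SD from the plate mean, either direction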;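 further: B-score of the F/F0 ratio slope over 7 to 12 s after thallium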
Target sequence (P48048 whole entry, looked up): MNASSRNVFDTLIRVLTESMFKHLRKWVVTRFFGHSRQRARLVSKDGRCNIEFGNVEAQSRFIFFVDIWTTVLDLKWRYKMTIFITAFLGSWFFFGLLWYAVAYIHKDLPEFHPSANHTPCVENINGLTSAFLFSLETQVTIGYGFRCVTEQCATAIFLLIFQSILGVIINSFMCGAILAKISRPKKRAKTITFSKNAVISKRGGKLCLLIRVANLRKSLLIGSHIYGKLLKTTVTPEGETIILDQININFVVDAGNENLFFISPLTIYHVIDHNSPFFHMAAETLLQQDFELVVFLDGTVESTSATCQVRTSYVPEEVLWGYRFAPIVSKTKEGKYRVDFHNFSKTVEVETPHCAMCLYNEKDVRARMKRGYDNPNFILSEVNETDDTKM
Diaph act CS – diaphorase activation or chemical reduction counter-screen. Diaphorase/resazurin coupled assay, resorufin fluorescence, 16 min; hits give high values; 1 = vehicle wells, 0 = NADH-free wells. activation factor at 20 µM. hit rate 0.005% among 190,000;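 active means diaphorase activity raised at least twofold by the compound at 20 µM; inactive means activation factor below 2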
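Assay system: bacterial diaphorase enzyme (C. kluyveri) / Input: enzyme 0.07 U/mL final / Medium: 50 mM HEPES pH 7.4 with 4.542 mM MgCl2, 0.005% Tween 20 / Doses: single compound dose of 20 µM, 1% DMSO final / Incubation: 16 min enzyme reaction, ambient temperature / Signal: fluorescence, excitation 544 nm and emission 590 nm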
Diaph inh CS – counter-screen for diaphorase-based assays: diaphorase inhibitors and chemical oxidizers. diaphorase resazurin-to-resorufin fluorescence, NADH, 16 min; bacterial (C. kluyveri) enzyme, not human. inhibition, % at 20 µM. hit rate 0.69% among 190,000;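 active means primary screen inhibition at 20 µM above a set limit, cut at about 50% in these data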
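Assay system: diaphorase enzyme from Clostridium kluyveri. Quantity: enzyme working solution with 0.14 U/mL diaphorase. Schedule: reaction incubation of 16 min at room temperature. Technique: resorufin fluorescence, excitation 544 nm, emission 590 nm. Controls: No-NADH positive control and DMSO neutral control.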
Of the large screens only hits and unclear results are named; the others gave an inactive call.

O=C(CCN1C(=O)c2cccnc2C1=O)NC1CCCCCC1	none (no result: ROMK mod)
CCOc1ccccc1C1CC(=O)NC2=C1C(=O)CCC2 (centres undefined)	ROMK mod 4.7
N=C1/C(=C\c2ccc(SCc3ccco3)o2)C(=O)N=C2SC=NN12	Diaph inh CS 54 (no result: ROMK mod)
COc1ccc(N2C(=O)c3ccccc3NC2(C)C)cc1	none (no result: ROMK mod)
Cn1c(C(C)(O)C(O)c2ccccc2)nc2ccccc21 (centres undefined)	none
C=CCc1cc(/C=C/c2nc(O)c([N+](=O)[O-])c(=O)[nH]2)cc(OC)c1O	Diaph inh CS 71
COc1ccc2ccccc2c1C(=O)/C=C\c1ccoc1	Diaph inh CS 52
Cc1ccc(C(=O)CSc2n[nH]c(-c3ccco3)n2)cc1C	Diaph inh CS 54 (no result: ROMK mod)
Cc1ccc(Sc2sc(=O)n(C)c2S(=O)(=O)c2ccc(C)cc2)cc1	none
COCCn1c(-c2ccc(OC)cc2)nc2ccccc21	none
COc1cccc2cc(-c3ccnc(=S)[nH]3)oc12	Diaph inh CS 58
Cc1ccc(C2=NNC3(CCOC(C)(C)C3)S2)cc1 (centres undefined)	ROMK mod 2.5
CCOc1cccc2sc(Cl)nc12	none (no result: ROMK mod)
O=C(Cc1ncc(C(F)(F)F)cc1Cl)NCCc1ccccc1	none
CCOC(=O)c1c2ccc(OCC(=O)N/N=C/c3ccccc3C(F)(F)F)cc2n2ccccc12	Diaph inh CS 52
O=C1/C(=C/c2cccnc2)CCC/C1=C\c1cccnc1	ROMK mod -4.6
CC(C)(C)c1ccc(/C=N/Nc2ccc(C(=O)O)cc2)cc1	none
O=[n+]1c2c(n([O-])c3cc(F)ccc31)CCCC2	none (no result: ROMK mod)
CC(C)CNc1nc(Oc2ccc(=O)[nH]n2)nc(N2CCOCC2)n1	none
CCn1c2ccccc2c2nc3cc(C(=O)O)ccc3nc21	Diaph inh CS 60
CCCc1noc2c1C(c1ccoc1)C(C#N)=C(N)N2 (centres undefined)	ROMK mod -2.6
COC(=O)/C=C1/SC(=NC(=O)c2ccccc2)NC1=O	none (no result: ROMK mod)
CNC[C@H](O)c1cccc(O)c1	none (no result: ROMK mod)
CN=c1scc(-c2ccco2)n1/N=C/c1ccc(O)c(O)c1	Diaph inh CS 51
COCCCNC(=O)C(=O)NC1CCCCC1C (centres undefined)	none
Cc1ccc(C)c(SCC(=O)OCC(=O)N2CC(C)OC(C)C2)c1 (centres undefined)	none
CCN1C(=C(C#N)C#N)C=Cc2cc(C)ccc21	none
NNC(=S)Nc1ccc(Cl)cc1	none
Clc1ccc(-c2cn3cccnc3n2)cc1Cl	PMI act hi M6P 2 (no result: ROMK mod)
N#C/C(=C\c1ccccc1)C(=O)OCC(=O)N1CCCC1	none
Cc1cccc2sc(NNC(=O)c3ccc(S(=O)(=O)N4CCc5ccccc5C4)cc3)nc12	PMI act hi M6P 2.1
CC1=C(C(=O)OC2CCCCC2)C(c2ccc(C)o2)C2=C(CCCC2=O)N1 (centres undefined)	none
CN(Cc1nc(-c2cccs2)no1)CC1(N2CCOCC2)CCCCC1	Diaph inh CS 74
O=C(O)CCNC1C=CS(=O)(=O)C1 (centres undefined)	none
COc1ccccc1C(=O)N/C(=C/c1ccccc1)C(=O)Nc1ccc(C(=O)O)cc1	none
CCOC(=O)/C(C#N)=N/Nc1ccc(S(=O)(=O)N2CCc3ccccc32)cc1	none (no result: ROMK mod)
Cc1ccc(NC(=O)CN2C(=O)S/C(=C/c3ccc(-c4cc(C(=O)O)ccc4C)o3)C2=O)cc1C	Diaph inh CS 71
O=C(NCCC(c1ccccc1)c1ccccc1)c1cnc2sccn2c1=O	none
COc1cccc(-c2nc(SCC(=O)Nc3nc(-c4ccccc4)c(C)s3)[nH]c(=O)c2C#N)c1	Diaph inh CS 81 (no result: ROMK mod)
Cn1cccc1C(=O)NC(=O)COC(=O)CNC(=O)CNC(=O)c1ccc(Cl)cc1Cl	none
O=C(O)c1cccc(N/N=C/c2ccc(-c3ccccc3)cc2)c1	PMI act hi M6P 2.7
O=C1NC(=S)S/C1=C\c1coc2ccccc2c1=O	ROMK mod -4.6
O=C(C1=C[C@H](c2ccc(C(F)(F)F)cc2)C[C@H](OCc2ccc(CO)cc2)O1)N1CCCCCCC1	Diaph inh CS 50 (no result: ROMK mod)
CSc1nncc(/C(C)=N\Nc2cccc(C)c2)n1	PMI act hi M6P 2.4
COc1cc(CCN2C(=O)N[C@@H](c3cccc(C(F)(F)F)c3)C(C(C)=O)=C2C)cc(OC)c1OC	PMI act hi M6P 2
NC(=O)c1ccc(NC(=O)COc2ccc([N+](=O)[O-])cc2Cl)cc1	none
CC[n+]1ccc(/C=C2\Sc3ccccc3N2CCCS(=O)(=O)[O-])c2ccccc21	none
O=S(=O)(Nc1ccncc1Cl)c1ccc2ccccc2c1	none (no result: ROMK mod)
O=[N+]([O-])c1ccccc1/C=C/C=N/n1c(-c2ccc(Cl)cc2)n[nH]c1=S	none (no result: ROMK mod)
NN/C(=C\[N+](=O)[O-])Nc1ccccc1	PMI act hi M6P 2.6 (no result: ROMK mod)
O=C1C=C(Nc2ccccc2)c2ccccc2C1=O	none
CCCc1nc2ccccc2n1Cc1ccccc1OC	none (no result: ROMK mod)
c1ccc(-c2cc(N3CCCCCC3)n[nH]2)cc1	Diaph inh CS 59 (no result: ROMK mod)
CC(N1CCOC1=O)S(=O)(=O)c1ccccc1 (centres undefined)	PMI act hi M6P 2
Cc1sc(NC(=O)CSc2nc(O)cc(=O)[nH]2)nc1-c1ccccc1	none
O=C(COC(=O)c1cccnc1Cl)Nc1ccc2c(c1)OCO2	none (no result: ROMK mod)
C=C1c2ccccc2NC(=O)N1c1ccc(OC)cc1	PMI act hi M6P 2.5
Brc1ccc(/C=N/Nc2ccccc2)cc1	PMI act hi M6P 2.4
Cc1cc(/C=C2\C(=N)N3N=C(C(C)C)SC3=NC2=O)c(C)n1-c1ccccc1	none
COc1ccc(-c2c(C)n([O-])c3c([n+]2=O)CCCC3)cc1OC	none
CCOc1ccc(-n2c(=S)sc3c(=O)[nH]c(SCC(=O)C(C)(C)C)nc32)cc1	Diaph inh CS 68 (no result: ROMK mod)
CC1CCCC/C1=N\NC(=S)Nc1cccnc1 (centres undefined)	none
CCCCn1c(=O)cc(O)c2ccccc21	none
O=C(/C=C/c1cccs1)NCc1ccccc1	none
CCN(CCO)c1ncnc2c1sc1nc(C(C)C)c3c(c12)CC(C)(C)OC3	Diaph inh CS 63
CCC1(C)C(Nc2c(C)cccc2C)=NC(=S)N1c1ccc(NC(C)=O)cc1 (centres undefined)	none (no result: ROMK mod)
Oc1cc(-c2ccccc2)c2ccccc2c1	Diaph inh CS 84
CNC(=S)Nc1sc2c(c1C(=O)OC)CCC2	ROMK mod 6.3
CC1(C)CC(=O)C2=C(C1)NC(=O)CC2c1ccc(F)cc1 (centres undefined)	none (no result: ROMK mod)
Oc1ccc(/C=N/Nc2ccccc2)cc1	PMI act hi M6P 2.5
Cc1ccc(-c2nc(NC(=O)CSc3cc(C)c4ccccc4n3)ns2)cc1	Diaph inh CS 66

Bioassay records as filed in PubChem.
